From paper PMC2924166 (Proteins, 2009)
pKd: −log10 of the molar value. Each block holds one molecule with its values, some of them ahead of it.

Key:
Format in all cases: binding
[1] = target: WT CaM1–148 (Rattus norvegicus, UniProt P0DP29); assay: Fluorescence anisotropy titration of Fl-CaMKIIp with WT CaM1–148
[2] = Equilibrium calcium titration of CaM, sites I and II; settings: pH 7.4, 22°C
Procedure, shortened: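 Recombinant CaM constructs (1–148, 1–80) at 2 μM were used alone or with 10 μM CaMKII CaM-binding-domain peptide (residues 290–309, 1:5). CaCl2 was titrated to 1 nM–0.01 M. Phe fluorescence was read at ex 250/em 280 nm. Free Ca2+ came from 0.1 μM Oregon Green, or XRhod5F with peptide. Runs were done ≥3 times, normalized, and fit by nonlinear least squares to ΔG1, ΔG2.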

[3] = Equilibrium calcium titration of CaM, sites III and IV; settings: pH 7.4, 22°C
[4] = Calcium affinity of fluorescent indicator dyes; settings: higher affinity for calcium
[5] = peptide equivalent 0, 2 μM CaM, 50 mM HEPES, 100 mM KCl, 1 mM MgCl2, 0.05 mM EGTA, 5 mM NTA, Oregon Green, repeated at least three times

level of saturation of CaMKIIp by CaM1–148 ([1]; 10 μM CaM1–148, 23 nM calcium): less than 10%
level of saturation of CaMKIIp by CaM1–148 ([1]; 10 μM CaM1–148, 311 nM calcium): more than 95%
pKd ([1]; Kd of (Ca^2+)4-CaM1–148 for Fl-CaMKIIp, 10 mM CaCl2, stoichiometric range, upper limit): ≥ 8.00
concentration of apo CaM-CaMKIIp in presence of 5 eq. CaMKIIp ([1]; apo, 2 μM CaM, 10 μM CaMKIIp): ≤ 10%
Molecule: CC[C@H](C)[C@H](NC(=O)[C@H](C)NC(=O)CNC(=O)[C@H](CCCCN)NC(=O)[C@H](CC(C)C)NC(=O)[C@H](CCCCN)NC(=O)[C@H](CCCNC(=N)N)NC(=O)[C@H](CCCNC(=N)N)NC(=O)[C@H](C)NC(=O)[C@H](CC(N)=O)NC(=O)[C@H](Cc1ccccc1)NC(=O)[C@H](CCCCN)NC(=O)[C@H](CCCCN)NC(=O)[C@@H](N)CC(C)C)C(=O)N[C@@H](CC(C)C)C(=O)N[C@H](C(=O)N[C@H](C(=O)N[C@@H](CCSC)C(=O)N[C@@H](CC(C)C)C(=O)N[C@@H](C)C(=O)O)[C@@H](C)O)[C@@H](C)O [CaMKIIp]

ΔG1 of calcium binding, sites I and II [2, 5]: -5.92 ± 0.38 kcal/mol
Molecule: CaM1–80: N-domain fragment of calmodulin, residues 1–80
ΔGc, sites I and II ([2]; peptide equivalent 0): -1.73 ± 0.68 kcal/mol
ΔGc, sites I and II ([2]; peptide equivalent 5 (CaMKIIp)): -3.38 ± 1.18 kcal/mol

ΔG1 of calcium binding, sites III and IV [3, 5]: -5.45 ± 0.51 kcal/mol
Molecule: CaM76–148: C-domain fragment of calmodulin, residues 76–148
ΔGc, sites III and IV ([3]; peptide equivalent 0): -4.57 ± 1.15 kcal/mol
ΔGc, sites III and IV ([3]; peptide equivalent 5 (CaMKIIp)): -2.81 ± 0.47 kcal/mol

lower Kd for calcium versus Oregon Green [4]: ~ 20 fold
Molecule: XRhod5F
